Assay results: ChEMBL document CHEMBL1759912, “Ionic liquid promoted synthesis, antibacterial and in vitro antiproliferative activity of novel α-aminophosphonate derivatives” (Bioorg Med Chem Lett, 2011)
pIC50: −log10 of the molar value. Calls of active or inactive are those of the source. No cut-off for these calls is given here.

Legend:
A549 [1] = experiment: Antiproliferative activity against human A549 cells; format: functional, cell-based
How it was run: (§1)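 A549 and SK-MEL2 cells (from NCCS Pune) grown in DMEM with 5–10% FBS, penicillin and 4 mM L-glutamine at 37 °C, 5% CO2. Plates were seeded 24 h ahead and washed with serum-free medium. Cells were exposed to 0, 2, 4, 8, 16 and 20 μM for […], then cell proliferation was estimated. Results are % cell growth, averaged from triplicate cultures run twice.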

SK-MEL-2 [2] = experiment: Antiproliferative activity against human SK-MEL-2 cells; format: functional, cell-based; how it was run: as §1
A549 [3] = experiment: Induction of apoptosis in human A549 cells after 6 hrs; format: functional, cell-based
SK-MEL-2 [4] = experiment: Induction of apoptosis in human SK-MEL-2 cells after 6 hrs; format: functional, cell-based
A549 [5] = experiment: Antiproliferative activity against human A549 cells assessed as growth inhibition at 2 to 20 uM after 24 hrs; format: functional
Escherichia coli = experiment: Antibacterial activity against ampicillin-resistant Escherichia coli NCIM 2645 assessed as bacterial growth inhibition zone after 24 hrs by disc diffusion method; format: functional, organism-based
How it was run: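 Strains activated in nutrient broth, 24 h at their optimum growth temperature. Nutrient agar plates seeded with 100 μl mid-log culture. Sterile 6 mm filter paper discs each loaded with 10 μl of compound solution (10 mg/ml in DMSO, filter-sterilised) and left to diffuse 20 min. Plates incubated 24 h at growth temperature. Controls: ampicillin disc (positive), 10 μl DMSO disc (negative). Zone ≥7 mm counted as susceptible.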

Salmonella typhi = experiment: Antibacterial activity against ampicillin-resistant Salmonella typhi NCIM 2501 assessed as bacterial growth inhibition zone at […] after 24 hrs by disc diffusion method; format: functional, organism-based; details: Salmonella enterica subsp. enterica serovar Typhi

CCOP(=O)(OCC)C(Nc1ccc(Cl)cc1[N+](=O)[O-])c1c[nH]c2ccccc12 (configuration not stated)
pIC50 (A549 [1]): 4.94 | pIC50 (SK-MEL-2 [2]): 5.07 | Activity (A549 [3]): Active | Activity (SK-MEL-2 [4]): Active | growth inhibition (GI) (A549 [5]): 80% | Activity (Escherichia coli): Active | Activity (Salmonella typhi): Active

CCOP(=O)(OCC)C(Nc1ccc(Cl)cc1[N+](=O)[O-])c1cccc(Cl)c1 (configuration not stated)
Activity (Escherichia coli): Active | Activity (Salmonella typhi): Active

CCOP(=O)(OCC)C(Nc1ccc(Cl)cc1[N+](=O)[O-])c1ccc(OC)c(OC)c1 (configuration not stated)
Activity (Escherichia coli): Active | Activity (Salmonella typhi): Active

CCOP(=O)(OCC)C(Nc1ccc(I)cc1[N+](=O)[O-])c1ccc(Cl)cc1 (configuration not stated)
Activity (Salmonella typhi): Active
